DENV2 CPE rescue: DENV2-induced cell death inhibition; DENV2-infected cells, cytopathic effect rescue, plate reader; CPE inhibition, % at 9.99 µM; actives 1.7% (n = 350,000); in the data active means CPE inhibition above about 20%, passing the limit was not always enough; tested in BHK-21 cells
XiGFP reactiv: X-chromosome reactivation activator; XiGFP mouse fibroblasts, % GFP-positive cells imaging, 3 d; cells co-treated with 5-aza-dC sensitizer; scaled so ellipticine positive control = 100%; activation, % at 7.58 µM; actives 0.055% (n = 360,000);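 active means mean normalized replicate activation at least 10% and every replicate at or above 10%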
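Material: SV40-immortalized XiGFP fibroblast cells, line 68-5-11 | Buffer or medium: DMEM containing 5-aza-dC | Dosing: One concentration, pinned | Times: 3 d treatment, 15 min room-temperature fixation | Controls: Ellipticine 6 µM positive control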
S100A4 MyoIIA: S100A4-myosin IIA interaction inhibition | P26447 | S100A4/TAMRA-MyoIIA peptide fluorescence polarization | inhibition, % at 10.7 µM | actives 0.14% (n = 360,000) | AID 652163;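 active means mean inhibition of at least 70% across replicates, with every replicate also reaching that level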
Target sequence (P26447 whole entry, looked up): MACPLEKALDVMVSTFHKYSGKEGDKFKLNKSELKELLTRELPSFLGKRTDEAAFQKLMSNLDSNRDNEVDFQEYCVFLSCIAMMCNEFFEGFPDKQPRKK
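Test system: S100A4 monomer protein. Medium: HEPES buffer with Ca2+, pH 7.2. Reagent: fluorescent myosin IIA peptide, 5 nM. Compound dosing: single-point compound testing. Timing: 5 min between mix addition and reading. Benchmarks: DMSO neutral and TFP positive wells.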
E-sel inducer: induces E-selectin expression in human endothelial cells; actives 0.37% (n = 260,000); HUVEC E-selectin immunofluorescence imaging; normalized: neutral wells 0, TNF-alpha wells 100; activation, % at 7.58 µM;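 active means mean E-selectin-positive cell signal at least 10% of the positive control, reached in at least 60% of replicates, without over 20% cell loss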
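System: HUVEC, human umbilical vein endothelial cells; quantity: 3,000 cells/well; buffer or medium: EGM-2 medium, gelatin-coated wells; dosing: single-point compound dose; detection: immunofluorescence imaging; evaluation: % PE-positive cells; benchmarks: TNF-alpha, DMSO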
Numbers stand for hits; n = inactive; u = inconclusive; x = not tested or not shown; ! = not confirmed by another sample. An excerpt weighted towards active compounds, which were near 2% of everything screened.

SMILES | DENV2 CPE rescue | XiGFP reactiv | S100A4 MyoIIA | E-sel inducer
NC(=O)c1ncn([C@@H]2O[C@H](C(=O)N[C@H](Cc3c[nH]c4ccccc34)C(=O)N3CCN(CC(=O)N4CCCC4)CC3)[C@@H](O)[C@H]2O)n1 | 21 | n | n | u
CSCCC(N=C1NS(=O)(=O)c2ccccc21)C(=O)NCc1ccccc1F (stereo not drawn) | n | n | n | n
CN(C)c1cccc2c1c(NC(=O)Nc1ccc(Cl)cc1Cl)nn2C | n | n | n | n
Cc1noc(C)c1S(=O)(=O)Nc1ccc2c(c1)CC(=O)N([C@@H](C)CO)C[C@@H](C)[C@@H](CN(C)Cc1ccc(Cl)c(Cl)c1)O2 | n | n | n | n
CC[C@H](C)C(C(=O)N1CCN(C(=O)OC(C)(C)C)CC1)n1cc(C(CC(C)C)NC(=O)OC(C)(C)C)nn1 (stereo partly drawn) | 32 | n | n | n
COc1ccc(-n2c(CSc3ccc(Cl)cc3)n[nH]c2=S)cc1 | u | n | n | n
O=C(C[C@@H]1CC[C@H]2[C@@H](COC[C@@H](O)CN2C(=O)Nc2cc(Cl)cc(Cl)c2)O1)N1CCCCC1 | n | n | n | n
C[C@@H]1CN([C@@H](C)CO)C(=O)c2cc(NS(=O)(=O)c3ccc(F)cc3)ccc2O[C@@H](C)CCCCO[C@@H]1CN(C)C(=O)CCCN(C)C | 83 | n | n | n
CCN1CCN(Cc2ccc(NC(=O)c3cc(NC(=O)c4cnn(-c5ccccc5)c4N)cc(OC)c3)cc2C(F)(F)F)CC1 | 81.6 | n | n | n
Cc1ncc[nH]1 | 57 | x | n | x
COc1ccc(S(=O)(=O)N2CCOCC2)cc1NC(=O)CCNC(=O)c1ccc(Br)cc1 | u | n | n | n
Cc1noc(C)c1S(=O)(=O)Nc1ccc2c(c1)C(=O)N([C@@H](C)CO)C[C@@H](C)[C@@H](CN(C)C(=O)Nc1ccccc1)OCCCC[C@H](C)O2 | n | n | n | n
CN1C[C@H]2CON(C)[C@H]2C[C@H]1c1cccc(-c2ccc(C#N)cc2)c1 | n | n | n | n
CNC[C@H]1Oc2ccc(NS(=O)(=O)c3ccc(C)cc3)cc2CC(=O)N([C@H](C)CO)C[C@H]1C | x | n | x | n
COc1ccc(CN(C)C[C@@H]2Oc3ccc(NC(=O)c4ccncc4)cc3CC(=O)N([C@H](C)CO)C[C@@H]2C)cc1 | n | n | n | n
COCCNC(=O)C[C@@H]1C[C@@H]2c3cc(NC(=O)CN(C)C)ccc3O[C@@H]2[C@H](CO)O1 | n | n | n | n
COc1ccc(NC(=O)N(C)C[C@H]2Oc3ccc(NC(=O)c4ccncc4)cc3CC(=O)N([C@H](C)CO)C[C@@H]2C)cc1 | n | n | n | 41
Cc1ccc(NC(=O)NNC(=O)c2ccccc2)cc1 | n | n | n | n
CCCCn1c(N)c(N(CCC(C)C)C(=O)C2CC(=O)N(c3ccccc3OCC)C2)c(=O)[nH]c1=O (stereo not drawn) | 66.1 | n | n | n
CNC(=O)C[C@@H]1CC[C@H]2[C@@H](COC[C@H](O)CN2C(=O)Nc2cccc(OC)c2)O1 | 58 | n | n | n
C[C@@H]1CCCCO[C@H](CN(C)C(=O)Nc2ccc(F)cc2)[C@@H](C)CN([C@H](C)CO)C(=O)c2cc(NC(=O)C3CCCCC3)ccc2O1 | x | n | n | n
N/C(=N\OC(=O)Nc1ccccc1)c1ncc([N+](=O)[O-])s1 | 33 | n | n | n
CCN(C(=O)Cn1ccc(C(F)(F)F)n1)c1c(N)n(Cc2ccccc2)c(=O)[nH]c1=O | n | n | n | 110
COc1ccc(NC(=O)N(C)C[C@@H]2Oc3ccc(NC(=O)Nc4ccccc4)cc3CC(=O)N([C@@H](C)CO)C[C@@H]2C)cc1 | 25.4 | n | n | n
CO[C@H]1CN(C)C(=O)c2cc(NC(=O)Nc3ccc(Cl)cc3)ccc2OC[C@@H](C)N(C)C[C@H]1C | n | n | n | n
SMILES | DENV2 CPE rescue | XiGFP reactiv | S100A4 MyoIIA | E-sel inducer
CCOC(=O)c1nn(-c2ccc(F)cc2)c(=O)cc1OCC(=O)Nc1cccc(C)c1 | n | n | n | n
O=C(NCc1nc2ccccc2[nH]1)C1=C[C@H](C2CCCCC2)C[C@H](OCc2ccc(CO)cc2)O1 | 21! | n | n | n
COCCCN1C(=O)C(CC(=O)NC(c2ccccc2)c2ccccc2)CC(C(=O)N(C(C)C)C(C)C)=C1C (stereo not drawn) | 57 | n | n | n
COc1cccc(C(=O)Nc2ccc3c(c2)C(=O)N(C)C[C@H](OC)[C@H](C)CN(C(=O)C2CCCC2)[C@@H](C)CO3)c1 | 38 | n | n | n
COc1cccc(-c2ccc([C@@H]3[C@@H](CO)N4C(=O)CN(C(=O)C5CCCC5)C[C@H]34)cc2)c1 | n | n | n | n
CCS(=O)(=O)N1CCCCN2[C@H](C1)[C@H](c1ccc(C#Cc3ccccn3)cc1)[C@@H]2CO | 52 | n | n | n
CC(C)NC(=O)N1CCCCN2[C@@H](CO)[C@@H](c3ccc(Br)cc3)[C@@H]2C1 | 68 | n | n | n
COc1ccc(Cl)cc1N1C(=O)CC(N2CCN(S(=O)(=O)c3ccccc3F)CC2)C1=O (stereo not drawn) | 37 | n | n | n
CC1(C)C[C@H]2C3=CCC4[C@@]5(C)CC[C@H](O)[C@](C)(CO)C5CC[C@@]4(C)[C@]3(C)C[C@H]3O[C@@H]1[C@H](O)[C@]32CO (stereo partly drawn) | 41 | n | n | n
C[C@@H]1CN([C@@H](C)CO)C(=O)Cc2cc(NC(=O)CCN3CCOCC3)ccc2O[C@H]1CN(C)Cc1ccc(-c2ccccc2)cc1 | 32 | n | n | n
COc1ccc2c3c(n(C)c2c1)[C@H](CO)N(C(=O)c1ccccn1)CC31CN(C(C)=O)C1 | x | n | x | x
O=C(CS)NCCCCCCNC(=O)[C@H]1C[C@H]2C(=O)NCC(=O)N2[C@H]1c1cccc(OCCO)c1 | n | x | n | x
O=C(c1ccc2c(=O)n3c(nc2c1)CCCCC3)N1CCN(c2ccc(Cl)cc2)CC1 | n | n | n | n
NC(=NCCc1ccccc1)NC(=O)c1cc(Cl)ccc1O | n | n | n | n
Cc1c(C(=O)NCc2ccco2)oc2ccc(Br)cc12 | u | n | n | n
Cn1c(CC(=O)Nc2ccccc2Cl)nnc1SCC(=O)Nc1nncs1 | u | n | n | n
Cc1cccc(NC(=S)N2CCCCCC2)c1C | 55 | n | n | n
C[C@H](CO)N1C[C@H](C)[C@H](CN(C)Cc2ccccc2)OCCCC[C@H](C)Oc2ccc(NC(=O)NC3CCCCC3)cc2C1=O | 29 | n | n | n
COc1ccc(S(=O)(=O)Nc2ccc3c(c2)C(=O)N([C@H](C)CO)C[C@@H](C)[C@@H](CN(C)S(=O)(=O)c2ccc(F)cc2)O3)cc1 | n | n | n | n
O=C(NCC[C@H]1CC[C@@H](NS(=O)(=O)c2ccc(Oc3ccccc3)cc2)[C@@H](CO)O1)C1CC1 | n | n | n | n
O=C(Nc1ccccc1)C1=C[C@H](C2CCCCC2)C[C@H](OCc2ccc(CO)cc2)O1 | n | n | n | n
COc1ccc(S(=O)(=O)N(C)C[C@H]2Oc3c(NC(=O)C4CCCCC4)cccc3C(=O)N([C@H](C)CO)C[C@H]2C)cc1 | n | n | n | n
COc1ccc([C@H]2N[C@]3(CCCN(Cc4ccc(C)cc4)C3=O)[C@H]3C(=O)N(C)C(=O)[C@@H]23)cc1 | n | n | n | n
CO[C@H]1CN(C)C(=O)c2cc(NS(=O)(=O)c3ccc(-c4ccccc4)cc3)ccc2OC[C@H](C)NC[C@@H]1C | 23.1 | n | n | n
N#C/C(=C\c1ccc(N2CCCCC2)o1)C(N)=O | n | n | n | x
C[C@@H]1CN([C@H](C)CO)C(=O)Cc2cc(NS(=O)(=O)c3ccccc3)ccc2O[C@H]1CN(C)Cc1ccc(Oc2ccccc2)cc1 | u | n | n | n
O=C(Nc1ccccc1)N1CCCCN2[C@H](CO)[C@H](c3ccc(Br)cc3)[C@@H]2C1 | 28 | n | n | n
Cc1c(C(=O)O)cccc1-n1c(C)cc(/C=C(/C#N)C(=O)NCc2ccccc2)c1C | n | n | n | 83
